According to ChEMBL document CHEMBL3774372, “Design, physico-chemical properties and biological evaluation of some new N-[(phenoxy)alkyl]- and N-{2-[2-(phenoxy)ethoxy]ethyl}aminoalkanols as anticonvulsant agents” (Bioorg Med Chem, 2016):
Active and inactive are the calls of the source. The calls are words filed in the database; no cut-off is given here.

What was measured:
Mus musculus [1] = test: Anticonvulsant activity in mouse assessed as protection against 6 Hz psychomotor seizure at 20 mg/kg, ip after 4 hrs; format: functional, organism-based
How it was run: (§1)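 Suspension in 0.5% methylcellulose given ip to mice; corneal stimulation with 0.2 ms monopolar rectangular pulses at 6 Hz for 3 s from a constant current device, mice restrained then released to observation cage. Protected if normal exploratory behaviour resumed within 10 s of stimulation. Scored as protected/tested, 4 mice per group.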

Mus musculus [2] = test: Anticonvulsant activity in mouse assessed as protection against 6 Hz psychomotor seizure at 20 mg/kg, ip after 2 hrs; format: functional, organism-based; how it was run: as §1
[3] = molecular target: B2 bradykinin receptor (Homo sapiens) (UniProt P30411); test: Displacement of [3H]bradykinin from human recombinant B2 bradykinin receptor at 10^-5 M
Chain of B2 bradykinin receptor (Homo sapiens) (P30411 whole entry): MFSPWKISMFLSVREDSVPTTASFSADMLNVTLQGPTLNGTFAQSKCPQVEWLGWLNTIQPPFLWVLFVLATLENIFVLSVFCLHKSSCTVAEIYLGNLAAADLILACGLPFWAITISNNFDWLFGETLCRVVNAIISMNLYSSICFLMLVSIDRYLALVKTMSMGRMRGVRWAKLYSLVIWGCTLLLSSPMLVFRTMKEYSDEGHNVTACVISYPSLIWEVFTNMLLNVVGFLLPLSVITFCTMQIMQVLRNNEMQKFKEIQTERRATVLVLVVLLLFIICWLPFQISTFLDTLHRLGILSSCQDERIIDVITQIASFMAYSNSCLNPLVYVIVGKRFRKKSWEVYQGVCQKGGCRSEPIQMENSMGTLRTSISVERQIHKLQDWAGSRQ
How it was run: (§2)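 Radioligand displacement screen with the test agent at a single 10^-5 M concentration; receptor source and radioligand per target as tabulated (recombinant human cell lines or rat cerebral cortex/urinary bladder).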

[4] = molecular target: C-X-C chemokine receptor type 2 (Homo sapiens) (UniProt P25025); test: Displacement of [125I]IL-8 from human recombinant CXCR2 receptor expressed in HEK293 cells at 10^-5 M; format: cell-based
Chain of C-X-C chemokine receptor type 2 (Homo sapiens) (P25025 whole entry): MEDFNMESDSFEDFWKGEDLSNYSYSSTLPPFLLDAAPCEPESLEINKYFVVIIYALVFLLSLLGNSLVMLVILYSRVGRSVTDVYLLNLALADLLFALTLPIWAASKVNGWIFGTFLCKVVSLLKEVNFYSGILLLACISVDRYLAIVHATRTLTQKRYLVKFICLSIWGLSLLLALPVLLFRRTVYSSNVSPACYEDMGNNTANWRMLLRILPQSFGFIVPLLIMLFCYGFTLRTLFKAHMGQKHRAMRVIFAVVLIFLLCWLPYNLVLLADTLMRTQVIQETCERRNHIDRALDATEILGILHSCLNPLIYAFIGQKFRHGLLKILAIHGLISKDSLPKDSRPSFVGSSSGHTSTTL
How it was run: (§3)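 Radioligand binding screen run at a single test concentration of 10^-5 M. Each target used its stated receptor source (human recombinant CHO or HEK-293 cells, endogenous cell lines, or rat tissue membranes) with the listed radioligand.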

[5] = molecular target: Histamine H2 receptor (Homo sapiens) (UniProt P25021); test: Displacement of [125I]APT from human recombinant histamine H2 receptor expressed in CHO cells at 10^-5 M; format: cell-based; how it was run: as §3
Chain of Histamine H2 receptor (Homo sapiens) (P25021 whole entry): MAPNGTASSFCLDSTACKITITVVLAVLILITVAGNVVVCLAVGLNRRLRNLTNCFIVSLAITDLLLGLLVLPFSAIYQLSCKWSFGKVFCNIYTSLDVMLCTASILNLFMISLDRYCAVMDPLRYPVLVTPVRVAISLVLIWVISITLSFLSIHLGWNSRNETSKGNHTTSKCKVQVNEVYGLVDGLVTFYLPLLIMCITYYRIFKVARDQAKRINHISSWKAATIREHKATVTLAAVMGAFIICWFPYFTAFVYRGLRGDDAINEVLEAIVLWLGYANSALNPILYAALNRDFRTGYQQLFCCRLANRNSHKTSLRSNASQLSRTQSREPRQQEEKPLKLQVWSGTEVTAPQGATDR

[6] = molecular target: Melatonin receptor type 1A (Homo sapiens) (UniProt P48039); test: Displacement of [125I]2-iodomelatonin from human recombinant ML1A receptor expressed in CHO cells at 10^-5 M; format: cell-based; how it was run: as §3
Chain of Melatonin receptor type 1A (Homo sapiens) (P48039 whole entry): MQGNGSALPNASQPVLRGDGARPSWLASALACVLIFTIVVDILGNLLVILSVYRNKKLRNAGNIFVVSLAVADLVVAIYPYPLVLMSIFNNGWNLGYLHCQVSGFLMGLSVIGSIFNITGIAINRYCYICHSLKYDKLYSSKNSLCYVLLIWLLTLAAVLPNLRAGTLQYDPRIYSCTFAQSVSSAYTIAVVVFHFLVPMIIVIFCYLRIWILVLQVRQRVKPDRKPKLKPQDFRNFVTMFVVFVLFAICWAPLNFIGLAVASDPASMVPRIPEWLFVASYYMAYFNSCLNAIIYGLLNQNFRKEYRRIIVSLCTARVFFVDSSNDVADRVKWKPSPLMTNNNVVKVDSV

[7] = molecular target: Mu-type opioid receptor (Homo sapiens) (UniProt P35372); test: Displacement of [3H]DAMGO from human recombinant Mu-type opioid receptor expressed in CHO cells at 10^-5 M; format: cell-based; how it was run: as §3
Chain of Mu-type opioid receptor (Homo sapiens) (P35372 whole entry): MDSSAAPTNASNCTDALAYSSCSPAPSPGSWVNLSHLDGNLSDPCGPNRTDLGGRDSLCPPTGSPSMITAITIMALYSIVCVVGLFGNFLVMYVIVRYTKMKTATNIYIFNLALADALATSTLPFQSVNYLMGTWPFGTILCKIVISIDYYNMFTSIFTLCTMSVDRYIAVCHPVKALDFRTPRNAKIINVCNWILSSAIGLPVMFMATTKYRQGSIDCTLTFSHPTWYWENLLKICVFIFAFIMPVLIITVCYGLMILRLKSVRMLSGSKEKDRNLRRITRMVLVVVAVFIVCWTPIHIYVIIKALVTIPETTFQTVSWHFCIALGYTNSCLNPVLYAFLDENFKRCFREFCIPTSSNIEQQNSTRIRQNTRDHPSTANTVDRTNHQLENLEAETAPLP

Jurkat = test: Displacement of [3H]DTG from sigma receptor in human jurkat cells at 10^-5 M; format: cell-based; how it was run: as §3
Rattus norvegicus [8] = species on record: Rattus norvegicus; test: Displacement of [3H]D888 from rat cerebral cortex L-type calcium channel verapamil binding site at 10^-5 M; format: tissue-based; how it was run: as §3
[9] = molecular target: Sodium-dependent noradrenaline transporter (Homo sapiens) (UniProt P23975); test: Displacement of [3H]nisoxentine from human recombinant norepinephrine transporter expressed in CHO cells at 10^-5 M; format: cell-based; how it was run: as §2
Chain of Sodium-dependent noradrenaline transporter (Homo sapiens) (P23975 whole entry): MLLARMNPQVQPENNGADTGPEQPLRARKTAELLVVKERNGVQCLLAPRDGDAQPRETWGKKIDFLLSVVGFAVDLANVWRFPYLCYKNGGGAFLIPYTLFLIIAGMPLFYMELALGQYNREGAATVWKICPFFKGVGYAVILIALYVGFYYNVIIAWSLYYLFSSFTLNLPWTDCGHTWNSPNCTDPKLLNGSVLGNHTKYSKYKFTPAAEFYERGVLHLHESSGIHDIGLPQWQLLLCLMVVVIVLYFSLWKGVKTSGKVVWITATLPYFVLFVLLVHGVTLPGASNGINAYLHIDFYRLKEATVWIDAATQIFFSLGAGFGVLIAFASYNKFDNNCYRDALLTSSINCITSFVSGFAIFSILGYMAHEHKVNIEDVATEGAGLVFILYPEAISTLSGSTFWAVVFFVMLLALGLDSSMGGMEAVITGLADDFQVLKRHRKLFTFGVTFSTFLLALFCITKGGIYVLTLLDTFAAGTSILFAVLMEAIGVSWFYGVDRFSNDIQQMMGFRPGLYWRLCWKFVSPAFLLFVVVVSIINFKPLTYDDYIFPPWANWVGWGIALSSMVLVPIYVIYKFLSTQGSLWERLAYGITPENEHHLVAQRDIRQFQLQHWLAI

Mus musculus [10] = test: Anticonvulsant activity in mouse assessed as protection against 6 Hz psychomotor seizure at 50 mg/kg, ip after 0.5 hrs; format: functional, organism-based; how it was run: as §1
Rattus norvegicus [11] = test: Anticonvulsant activity in pilocarpine-induced status epilepticus Sprague-Dawley rat model at 100 mg/kg, ip after 1 hr during post stage 3 seizure; format: functional, organism-based
How it was run: (§4)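 Rats given pilocarpine 50 mg/kg ip and observed to first convulsive seizure (Racine stage 3–5, time zero); test drug then given ip in 0.5% methylcellulose. Efficacy = halting further stage 3–5 convulsive seizures; scored protected/tested, time after first stage 3 seizure.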

Rattus norvegicus [12] = test: Anticonvulsant activity in pilocarpine-induced status epilepticus Sprague-Dawley rat model at 100 mg/kg, ip after 4 hrs during post stage 3 seizure; format: functional, organism-based; how it was run: as §4
[13] = Ratio of drug level in brain to plasma in CD1 mouse at 1 mg/kg, iv administered as single dose measured after 240 mins by LC/ESI-MS/MS analysis; format: ADME, organism-based; details: brain and plasma, read-out: BPR
[14] = Ratio of drug level in brain to plasma in CD1 mouse at 1 mg/kg, iv administered as single dose measured after 60 mins by LC/ESI-MS/MS analysis; format: ADME, organism-based; details: brain and plasma, read-out: BPR
Mus musculus [15] = test: Neurotoxicity in mouse at 30 mg/kg, ip after 4 hrs by rotarod test; format: toxicity, organism-based; details: in vivo
How it was run: (§5)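 Mice were dosed ip with compound suspended in 0.5% methylcellulose. Rotarod: a 1 in. knurled rod turning at 6 rpm. Neurotoxicity was scored as failure to stay on the rod for at least 1 min in each of three trials. Results are given as the number of animals affected out of the number tested.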

Mus musculus [16] = test: Neurotoxicity in mouse at 300 mg/kg, ip after 0.5 hrs by rotarod test; format: toxicity, organism-based; details: in vivo; how it was run: as §5
Mus musculus [17] = test: Analgesic activity in mouse assessed as reduction in AUC of formalin-induced licking time during inflammatory phase at 13 mg/kg, ip relative to control; format: functional
How it was run: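 Formalin injected into a mouse hindlimb; total licking time taken as pain intensity. Compound given ip at 13 mg/kg as a suspension in 0.5% methylcellulose; vehicle-only animals served as controls.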

Vibrio harveyi [18] = test: Mutagenicity in Vibrio harveyi BB7M assessed as number of colonies after 48 hrs (reference value: 13 to 14 no_unit); format: ADME, organism-based; details: in vivo
How it was run: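 Vibrio harveyi mutagenicity test: test compound was added to exponentially growing cultures (A600 = 0.1, 30 °C) and grown to OD600 0.3–0.4. Then 5 × 10^6 cells were plated on BOSS agar with neomycin (final 100 µg/mL) and incubated 48 h at 30 °C. Neomycin-resistant colonies were counted. Triplicate; controls were water, DMSO and NQNO 40 ng/mL.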

Vibrio harveyi [19] = test: Antimutagenic activity against Vibrio harveyi BB7 assessed as inhibition of NQNO-induced mutagenicity after 48 hrs; format: functional
How it was run: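 V. harveyi cultures grown exponentially to A600 0.1 at 30 °C, exposed to test compound for 15 min, then to NQNO, and grown on to A600 0.3–0.4. 5 × 10⁶ cells plated on BOSS agar with neomycin (100, final). Neomycin-resistant colonies counted after 48 h at 30 °C. Result given as % inhibition of NQNO mutagenicity; three independent repeats.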

[20] = Ratio of drug level in brain to plasma in CD1 mouse at 1 mg/kg, iv administered as single dose measured after 30 mins by LC/ESI-MS/MS analysis; format: ADME, organism-based; details: brain and plasma, read-out: BPR
Mus musculus [21] = test: Half life in CD1 mouse plasma at 12.92 mg/kg, ig measured up to 240 mins by LC/ESI-MS/MS analysis; format: ADME, organism-based; details: in vivo, po, 4 h
Mus musculus [22] = test: AUMC (0 to infinity) in CD1 mouse plasma at 12.92 mg/kg, ig measured up to 240 mins by LC/ESI-MS/MS analysis; format: ADME, organism-based; details: in vivo, po, 4 h
Mus musculus [23] = test: Cmax in CD1 mouse plasma at 12.92 mg/kg, ip measured up to 240 mins by LC/ESI-MS/MS analysis; format: ADME, organism-based; parameters: dose 12.92 mg/kg, route intraperitoneal; details: in vivo, 4 h
[24] = MRT in CD1 mouse plasma at 12.92 mg/kg, ip measured up to 240 mins by LC/ESI-MS/MS analysis; format: ADME, organism-based
Mus musculus [25] = test: AUC (0 to infinity) in CD1 mouse plasma at 12.92 mg/kg, ip measured up to 240 mins by LC/ESI-MS/MS analysis; format: ADME, organism-based; parameters: dose 12.92 mg/kg, route intraperitoneal, time infinity; details: in vivo, 4 h
[26] = Ratio of drug level in brain to plasma in CD1 mouse at 12.92 mg/kg, ig administered as single dose measured after 15 mins by LC/ESI-MS/MS analysis; format: ADME, organism-based; details: brain and plasma, po, read-out: BPR
[27] = Ratio of drug level in brain to plasma in CD1 mouse at 12.92 mg/kg, ip administered as single dose measured after 60 mins by LC/ESI-MS/MS analysis; format: ADME, organism-based; details: brain and plasma, read-out: BPR
in vitro = details: mouse, liver microsomes

With `Cc1cccc(C)c1OCCOCCN[C@@H](C)CO` the Activity (Mus musculus [1]) was “inactive”, the Activity (Mus musculus [2]) was “inactive” and the inhibition [3] was 1.6%. The inhibition [4] was 2.7%, the inhibition [5] was 17.1% and the inhibition [6] was -7.5%. It also gave an inhibition [7] of 40.2%, an inhibition (Jurkat) of 95.6% and an inhibition (Rattus norvegicus [8]) of 65.9%. It also gave an inhibition [9] of 34.5%.
In the case of `Cc1cccc(C)c1OCCOCCN[C@H](C)CO`, the Activity (Mus musculus [10]) is reported as “Active”, the Activity (Rattus norvegicus [11]) is reported as “inactive” and the Activity (Rattus norvegicus [12]) is reported as “inactive”. The inhibition [3] was -3.9%, the inhibition [4] was 2.9% and the inhibition [5] was 0.6%. For the same molecule, the inhibition [7] was 23.6%, the inhibition (Jurkat) was 92.9% and the inhibition (Rattus norvegicus [8]) was 43.6%. For the same molecule, the inhibition [9] was 52.6%.
In the case of `Cc1cccc(C)c1OCCOCCN[C@H](C)CO.Cl`, the Kp at 4 h [13] is reported as 2.98, the Kp at 1 h [14] is reported as 3.58 and the Activity (Mus musculus [15]) is reported as “Non-toxic”. The Activity (Mus musculus [16]) was “Toxic”, the inhibition in vivo at 13 mg/kg (Mus musculus [17]) was 81.1% and the Activity (Vibrio harveyi [18]) was 22. The “inhibition (INH)” value (Vibrio harveyi [19]) was 75%, the Kp at 0.5 h [20] was 5.41 and the t1/2 (Mus musculus [21]) was 0.485 h. The AUMC (Mus musculus [22]) was 266 ng·h²/mL, the Cmax (Mus musculus [23]) was 1190 ng/mL and the MRT [24] was 1.42 h. For the same molecule, the AUC (Mus musculus [25]) was 903 ng·h/mL, the Kp at […] [26] was 2.67 and the Kp at 1 h [27] was 1.91. For the same molecule, the microsomal CLint at 20 µM (in vitro) was 47 µL/min/mg.
